Compound activity deposited in PubChem by Broad Institute.
MITF TRPM1 HTS – activators of MITF-driven TRPM1 promoter activity in SK-MEL-5 cells; actives 0.75% (n = 300,000); activation, % at 12.5 µM; SK-MEL-5 TRPM1-promoter luciferase, 24 h; % of positive control, neutral wells = 0; AID 588334;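 active = mean activation of at least 80% with every replicate also reaching 80%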
HSF-1 act – increases HSF-1 driven luciferase reporter signal | NIH3T3-HGL HSF-1 luciferase reporter, MG132, 8 h; 100% = twice DMSO control signal | activation, % at 9 µM | actives 1.7% (n = 300,000);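 active = mean replicate activation of at least 50% with a set share of replicates each reaching 50%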
SR-BI HDL uptake – mouse SR-BI HDL lipid transfer inhibition; ldlA[mSR-BI] CHO cells, DiI-HDL uptake fluorescence, 3 h; inhibition, % at 12.5 µM; actives 0.96% (n = 320,000);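 active = mean replicate inhibition of at least 70% and a set share of replicates each scoring 70 or more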
Target sequence (Q61009 whole entry, looked up): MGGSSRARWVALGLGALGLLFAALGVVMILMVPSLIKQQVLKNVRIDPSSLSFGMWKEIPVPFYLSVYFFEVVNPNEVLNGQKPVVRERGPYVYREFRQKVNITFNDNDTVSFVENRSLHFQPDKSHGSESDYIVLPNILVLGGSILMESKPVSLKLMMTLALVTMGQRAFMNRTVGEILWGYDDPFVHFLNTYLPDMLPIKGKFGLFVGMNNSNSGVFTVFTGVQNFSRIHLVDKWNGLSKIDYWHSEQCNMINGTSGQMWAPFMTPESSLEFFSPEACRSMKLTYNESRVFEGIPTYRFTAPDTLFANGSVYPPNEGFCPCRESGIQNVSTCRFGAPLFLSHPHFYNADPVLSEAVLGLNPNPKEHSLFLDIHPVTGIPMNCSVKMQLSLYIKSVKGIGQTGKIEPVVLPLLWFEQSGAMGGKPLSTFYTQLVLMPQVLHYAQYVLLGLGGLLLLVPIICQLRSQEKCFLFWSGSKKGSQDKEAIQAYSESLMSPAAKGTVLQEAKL
Wnt bcat act – activates Wnt/beta-catenin signaling in a reporter cell assay | actives 1.2% (n = 300,000) | activator, plate reader | activation, % at 9.35 µM; in the data active = activation above about 30%, passing the limit was not always enough
SR-BI uptake up – activators of SR-BI mediated HDL lipid uptake; CHO ldlA[mSR-BI] cells, DiI-HDL uptake fluorescence, 3 h; 100 = double the neutral-control signal; activation, % at 12.5 µM; actives 0.096% (n = 320,000);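 active = mean replicate activation of at least 60% and every replicate at or above 60%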
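Material: SR-BI-overexpressing, LDLR-lacking CHO cells | Dosing: Single compound concentration, delivered by pin transfer | Probe or stimulus: Labelled HDL, 10 µg/mL | Signal: Bottom-read cell fluorescence after medium removal, ex 550/em 595 nm | Schedule: 3 h, 37 °C | Evaluation: HDL uptake via cellular fluorescence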
Of the large screens only hits and unclear results are named; the others gave an inactive call. An excerpt weighted towards active compounds, which were near 3.6% of everything screened.

COc1ncnc2c1cnn2-c1ccccc1	none (no result: MITF TRPM1 HTS)
CCC(C)(C)c1ccc(OC(=O)c2cccnc2Cl)cc1	HSF-1 act 59 (no result: SR-BI HDL uptake, SR-BI uptake up)
Nc1c(-c2cccc(Cl)c2)cnc2c(-c3ccccc3)cnn12	HSF-1 act 64.4, Wnt bcat act 44.8
OC(c1ccc(F)c(F)c1)c1nc(-c2csc3ccccc23)cs1 (configuration not stated)	none (no result: MITF TRPM1 HTS, HSF-1 act, SR-BI HDL uptake, SR-BI uptake up)
O=[N+]([O-])c1nn(-c2ccc3c(c2)OCCO3)n(O)c1=NC1CCCCCC1	none (no result: Wnt bcat act)
O=C(/C=C\c1ccc2c(c1)OCO2)Nc1c2c(nn1-c1ccc(Cl)cc1)CSC2	SR-BI HDL uptake 74.6
O=C(COc1ccc(F)cc1Br)N1CCc2ccccc21	HSF-1 act 80.0, Wnt bcat act 72.3
O=C(Nc1ccc(Br)cn1)c1ccc(Br)s1	HSF-1 act 70.1, Wnt bcat act 38.2
CCOC(=O)C1=NN(C(=O)c2ccccc2)C(O)(c2ccc(C)cc2)C1 (configuration not stated)	HSF-1 act 318
CCOC(=O)c1ccc(N/C=C/C(=O)c2ccc(OC)cc2)cc1	none (no result: Wnt bcat act)
O=C(NCCN1C(=O)C2C3C=CC(C3)C2C1=O)Nc1cccnc1 (configuration not stated)	none
CCCCNC(=O)C[C@H]1C[C@@]2(C(=O)OC)C(=C[C@H](C(C)(C)C)O[C@@H]2C)N(Cc2ccccc2)C1=O	none (no result: MITF TRPM1 HTS, HSF-1 act, SR-BI HDL uptake, SR-BI uptake up)
Cn1c(O)c(N=NC(=O)c2ccccc2O)c2ccccc21	none
Cc1ccc(C)c(S(=O)(=O)N2CCN(CC(=O)Nc3ccc4c(c3)OCCO4)CC2)c1	none (no result: Wnt bcat act)
CCCN1C(=O)c2n[nH]c(C(C)C)c2C1c1cccc(C(F)(F)F)c1 (configuration not stated)	none (no result: MITF TRPM1 HTS, HSF-1 act, SR-BI HDL uptake, SR-BI uptake up)
COc1cc(O)c2c(c1)OC(c1ccc(O)cc1)CC2=O (configuration not stated)	none
Cc1sc2ncnc(SCC(=O)c3cccs3)c2c1C	Wnt bcat act 38
O=c1[nH]c(=S)[nH]c2c1[C@H](CCc1cccc(Cl)c1)O[C@H](C1CC1)C2	none (no result: MITF TRPM1 HTS, HSF-1 act, SR-BI HDL uptake, SR-BI uptake up)
COc1ccccc1C(CNC(=O)CCNS(=O)(=O)c1ccc(Br)cc1)N1CCCC1 (configuration not stated)	none (no result: HSF-1 act)
COc1ccc([N+](=O)[O-])cc1NC(=O)Cc1ccc(C)cc1	none (no result: SR-BI HDL uptake, SR-BI uptake up)
Cc1cc(N2CCNC[C@H]2C)ccc1N1C[C@@H](C)O[C@@H](C)C1	none (no result: MITF TRPM1 HTS, HSF-1 act, SR-BI HDL uptake, SR-BI uptake up)
Cc1ccc2nc3sc(C(=O)N4CCOCC4)c(N)c3cc2c1	none (no result: MITF TRPM1 HTS)
CN(Cc1ccccc1)c1ncnc2c1cnn2-c1ccccc1	MITF TRPM1 HTS 85
COc1ccc(NC(=O)CCCn2c(=O)oc3ccccc32)cc1Cl	MITF TRPM1 HTS 153.6, HSF-1 act 62.3
COc1cc(/C=N/N=C(N)N)ccc1OCc1ccccc1Cl	HSF-1 act 54.9
O=C(/C=C/Nc1ccc(Oc2ccccc2)cc1)c1ccco1	Wnt bcat act 58.6
COc1cc(O)cc2c1[C@@H]1Oc3c(ccc(O)c3CC=C(C)C)[C@@H]1CO2	SR-BI HDL uptake 85
N#Cc1cccc(C#N)c1NCC1CCCO1 (configuration not stated)	none
O=C(Nc1nccs1)c1ccc2ccccc2n1	HSF-1 act inconclusive
CCOc1ccc(-c2c(C(=O)N/N=C/c3ccoc3)nnn2-c2nonc2N)cc1	none
Cc1ccc(NC(=S)c2ccc(N(C)C)cc2)cc1	Wnt bcat act 46
Fc1ccc(-c2cc3nc4c(c(N5CCOCC5)n3n2)CCCC4)cc1	SR-BI HDL uptake 76
COc1ccc(-c2cn3cc(C)ccc3n2)cc1OC	HSF-1 act 96 (no result: Wnt bcat act)
O=C(NNC(=O)c1ccccc1Cl)c1ccncc1	none
O=C(NCCc1ccc(O)c(O)c1)C1COc2ccccc2O1 (configuration not stated)	HSF-1 act 121
COc1ccc(-n2nnnc2S(=O)(=O)CC(=O)N2CCCCC2)cc1	none (no result: HSF-1 act)
CCOc1ccc(NC(=O)CN(C)C(=O)c2cc([N+](=O)[O-])ccc2Sc2ccccc2)cc1OCC	SR-BI HDL uptake 77 (no result: HSF-1 act)
COc1cc2nn(-c3ccccc3N)nc2cc1OC	Wnt bcat act 42.4 (no result: MITF TRPM1 HTS, HSF-1 act, SR-BI HDL uptake, SR-BI uptake up)
CCS(=O)(=O)c1ccc2oc(Nc3ccccc3Br)nc2c1	MITF TRPM1 HTS 100, Wnt bcat act 36
CCOC(=O)CNC(=O)N1CCc2ccc(NC(=O)c3ccccc3Cl)cc2C1	SR-BI HDL uptake 96.0 (no result: MITF TRPM1 HTS)
CCC(=O)N1CCN(c2ccc(NC(=O)c3ccc4ccccc4c3)cc2)CC1	HSF-1 act 66
O=C(Nc1ccccc1Br)c1cc(=O)c2ccccc2o1	MITF TRPM1 HTS 152.5 (no result: SR-BI HDL uptake, SR-BI uptake up)
C=CCN(CC=C)Cc1cc(=O)oc2cc(OC)ccc12	none (no result: MITF TRPM1 HTS, HSF-1 act, SR-BI HDL uptake, SR-BI uptake up)
Cc1cc(/C=C(/C#N)c2cccc(Cl)c2)c(C)n1C	HSF-1 act 67.1
